# DAGLB inhibitor = DAGLB lipase inhibitors, primary screen, biochemical, fluorescence, HTS | Diacylglycerol lipase-beta (Homo sapiens), Q8NCG7 | HEK293T DAGLB membrane lysate, EnzChek fluorogenic substrate | inhibition, % at 5.17 µM | actives 0.059% (n = 340,000); in the data active = inhibition above about 34%
# ABHD4 inh = ABHD4 inhibitors, primary screen, biochemical, fluorescence polarization, mouse; inhibition, % at 8.92 µM; AID 720543, 2013; purified mABHD4, FP-Rh probe fluorescence polarization; actives 0.54% (n = 370,000);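 active = inhibition exceeding the mean over every tested compound plus 3 SD, cut at about 30% in these data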
#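 Assay system: mouse ABHD4 enzyme, wild type / Also added: fluorescent activity-based probe FP-Rh / Doses: single nominal dose of 8.92 µM, 0.89% DMSO final / Timing: 45 min compound pre-incubation plus 60 min probe step, 25 °C / Signal: FP readout, ex 525 nm / em 598 nm / Control set: S159A mutant/DMSO as 100%, compound-well median as 0%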
# PRMT1 inh = PRMT1 methyltransferase inhibitors, primary screen, biochemical, fluorescence polarization; Protein arginine N-methyltransferase 1 (Homo sapiens), Q99873; recombinant PRMT1, activity-based probe fluorescence polarization; inhibition, % at 2.79 µM; actives 1.3% (n = 370,000); AID 652257, 2013;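 active = inhibition above about 21% made by adding two undisclosed values, limit read from the data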
# HTRA1 inhibitor = HTRA1 serine protease inhibitors, primary screen, biochemical, fluorescence polarization, HTS; actives 0.5% (n = 340,000); inhibition, % at 5.96 µM; Q92743; recombinant HTRA1, FP-rhodamine activity-based probe; AID 504803, 2011; in the data active = inhibition above about 36%
# Target sequence (Q92743 whole entry, looked up): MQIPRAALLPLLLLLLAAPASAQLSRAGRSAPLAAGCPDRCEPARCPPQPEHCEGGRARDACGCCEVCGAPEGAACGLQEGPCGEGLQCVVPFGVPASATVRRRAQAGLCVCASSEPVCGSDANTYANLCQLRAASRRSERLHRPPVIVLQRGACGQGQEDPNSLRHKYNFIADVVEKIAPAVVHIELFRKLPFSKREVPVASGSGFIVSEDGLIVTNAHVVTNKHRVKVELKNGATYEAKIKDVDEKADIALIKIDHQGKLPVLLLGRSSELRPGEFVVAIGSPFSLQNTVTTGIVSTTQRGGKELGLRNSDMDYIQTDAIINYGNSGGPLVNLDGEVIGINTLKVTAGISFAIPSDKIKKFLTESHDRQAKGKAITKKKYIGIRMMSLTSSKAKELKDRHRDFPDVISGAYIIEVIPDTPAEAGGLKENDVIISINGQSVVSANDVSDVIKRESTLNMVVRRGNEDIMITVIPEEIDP
# LEDGF integ inh = blockers of LEDGF/p75-dependent integrase strand transfer – biochemical, TR-FRET, high throughput, primary screen; HIV-1 integrase (with human LEDGF/p75); TR-FRET IN-LEDGF/p75 DNA integration, Eu/Cy5; inhibition, % at 3.7 µM; actives 0.64% (n = 370,000); AID 743269, 2014;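 active = inhibition above the screen-wide mean plus 3 SD, cut at about 13% in these data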;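 also: signal is the Cy5 over europium emission ratio at 671 and 618 nm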
# rCAG RNA binder = binders of r(CAG) RNA repeats, primary screen, biochemical, fluorescence; r(CAG) RNA repeat, TO-PRO-1 dye displacement fluorescence; inhibition, % at 3 µM; actives 1.3% (n = 370,000);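 active = inhibition above the plate cutoff, the mean of all test compounds on that plate plus 3 SD, cut at about 35% in these data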;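 also: higher means more dye released from RNA so lower well fluorescence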
# IN multimer act = HIV-1 IN multimer formation enhancers, counter-screen for LEDGF/p75 integration inhibitor project, biochemical, TR-FRET; activation, % at 7.7 µM; AID 1053131, 2014; actives 17% (n = 2,000); shares compounds with LEDGF integ inh; TR-FRET HIV-1 integrase multimerization; in the data active = activation above about 8.9%
# TRFRET interf = TR-FRET optical interference artefacts, confirmation, artefact control for LEDGF/p75-dependent integration inhibitor project, biochemical, HIV-1 IN multimerization. shares compounds with LEDGF integ inh. TR-FRET optical interference counterscreen. inhibition, % at 7.7 µM. 2,000 tested, under 10 active;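 active = inhibition above the mean over all tested compounds plus 3 SD, which no compound reached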
# LEDGF integ conf = inhibitors of HIV-1 IN-LEDGF/p75 DNA integration, confirmation, biochemical, TR-FRET; shares compounds with LEDGF integ inh; TR-FRET LEDGF/p75-dependent HIV-1 integration; inhibition, % at 3.7 µM; actives 36% (n = 2,000); AID 1053136, 2014; in the data active = inhibition above about 14%
# Numbers stand for hits; - = inactive; . = no result given. Sampled rows, rich in hits. Any-hit rate of the full collection: about 3.2%.
SMILES,DAGLB inhibitor,ABHD4 inh,PRMT1 inh,HTRA1 inhibitor,LEDGF integ inh,rCAG RNA binder,IN multimer act,TRFRET interf,LEDGF integ conf
COc1cccc(NC(=O)C2CC(=O)N=C(N)S2)c1 (configuration not stated),-,-,-,-,17,-,-,-,-
c1cc(CNc2ccc(N3CCOCC3)cc2)ccn1,-,-,-,-,16,-,-,-,-
COC(=O)c1ccc(NC(=O)c2ccc(NC(=O)c3ccco3)cc2)cc1,-,-,-,-,-,-,.,.,.
CCN1/C(=C/c2ccc3ccccc3[n+]2CCCS(=O)(=O)[O-])C=Cc2cc(C)ccc21,-,-,-,-,-,-,.,.,.
Oc1cccc(NC(=S)Nc2ccccc2)c1,-,-,-,-,-,-,.,.,.
COc1ccc(C(C)(NC(C)=O)c2nc(-c3cccc(C(F)(F)F)c3)cs2)cc1 (configuration not stated),.,-,-,.,16,-,-,-,-
Cc1ccc(-n2nc3c(c2NC(=O)c2ccc(Br)o2)CSC3)c(C)c1,-,-,-,-,15,-,-,-,49
CCCCC(=O)Nc1cccc(NC(=O)CC)c1,-,-,-,-,25,-,-,-,-
O=C(c1cc(=O)[nH]c2ccccc12)N1CCN(Cc2ccc3c(c2)OCO3)CC1,-,-,-,-,-,-,.,.,.
COCCOC(=O)C1=C(C)NC(=S)NC1/C=C/c1ccccc1 (configuration not stated),-,-,-,-,-,-,.,.,.
COc1cc(COC(=O)c2cnc(C)cn2)c(OC)cc1Br,-,-,-,-,37,-,-,-,-
Cc1nn(CCc2nn[nH]n2)c2nc(C(F)(F)F)cc(C(F)(F)F)c12,-,-,-,-,-,-,.,.,.
CCCN(CCC)CCCNC(=O)Cn1cnc2sc(C)c(S(=O)(=O)N3CCCCC3)c2c1=O,-,-,-,-,-,-,.,.,.
O=S(=O)(Nc1ccc(O)c2ccccc12)c1cccs1,-,46,-,-,26,-,-,-,-
O=C(NN=Cc1ccccc1C(=O)O)c1ccc(NS(=O)(=O)c2cccs2)cc1,-,-,-,-,-,-,.,.,.
CC(=O)N(C)c1ccc(N=Cc2cc3c(cc2[N+](=O)[O-])OCO3)cc1,-,-,-,-,43,-,-,-,51
C#CCN(C[C@@H]1[C@@H](OC(=O)NCc2ccccc2F)[C@@H](OC(=O)NCc2ccccc2F)Cn2c(=O)ccc(=O)n21)S(=O)(=O)c1ccc(C)cc1,-,-,-,-,-,-,.,.,.
COC1=C(Nc2ccc(OC)cc2)C(=O)c2ccccc2C1=O,-,-,-,-,18,-,-,-,-
CC(=O)N=c1c(C#N)cc2c(=O)n3cccc(C)c3nc2n1Cc1ccco1,.,-,-,.,-,-,.,.,.
CCOc1ccc(C=NNc2ccc(S(=O)(=O)Nc3ccccc3C(=O)O)cc2[N+](=O)[O-])cc1,-,.,.,-,.,.,.,.,.
CC(C)(C)OC(=O)N1Cc2ccccc2C[C@H]1C(=O)NC1CCCC1,-,-,-,-,53,-,-,-,-
C=CCn1c(C)cc(C(=O)Cn2ncc(Cl)c(Cl)c2=O)c1C,-,-,-,-,26,-,26,-,39
O=C1OC(c2ccccc2)=N/C1=C/c1cccc(OC(=O)c2cccs2)c1,-,-,-,-,-,-,.,.,.
Cc1ccccc1C(=O)c1c[nH]c(C(=O)NCCc2ccccn2)c1,-,-,-,-,22,-,-,-,-
COc1ccc(C=C2C(=O)OC(C)(C)OC2=O)cc1OC,-,-,-,-,-,-,.,.,.
SMILES,DAGLB inhibitor,ABHD4 inh,PRMT1 inh,HTRA1 inhibitor,LEDGF integ inh,rCAG RNA binder,IN multimer act,TRFRET interf,LEDGF integ conf
C=CCn1c(=O)c(C(=O)NCc2ccc(Cl)cc2)c(O)c2ccccc21,-,-,-,-,-,-,.,.,.
CC1=N/C(=C/c2ccco2)C(=O)O1,-,-,-,-,13,-,10,-,54
CC(=O)Nc1ccc2c(COC(=O)CC3Sc4ccccc4NC3=O)cc(=O)oc2c1 (configuration not stated),-,-,-,-,14,-,21,-,14
C[C@H](NC(=O)c1cc2cc(Cl)ccc2n1C)C(=O)N1CCC(C(=O)O)CC1,-,-,-,-,-,-,.,.,.
CSc1ccc(C(c2c(C)[nH][nH]c2=O)c2c(C)[nH][nH]c2=O)cc1,-,-,-,-,-,-,.,.,.
O=C1C=C(O)c2cccc(O)c2C1=O,-,41,25,-,22,-,-,-,14
Cc1onc(-c2c(Cl)cccc2Cl)c1-c1nc2cc(Cl)ccc2c(=O)o1,.,-,-,.,81,-,-,-,-
Cc1ccc(S(=O)(=O)NC(=O)C2(C)CCN2C(=O)C2(c3ccc(Cl)cc3)CC2)nc1 (configuration not stated),.,-,-,.,-,-,.,.,.
Cc1ccccc1OCC(=O)OCC(=O)Nc1cc(C(F)(F)F)ccc1N1CCOCC1,-,-,-,-,17,-,-,-,-
O=C(COC(=O)c1ccc(Cl)c(S(=O)(=O)N2CCc3ccccc3C2)c1)Nc1ncc(Cl)cc1Cl,-,-,-,-,-,-,.,.,.
COc1ccc(NC(=O)CCOc2ccc(C)cc2)cc1S(=O)(=O)N1CCCCC1,-,-,-,-,-,-,.,.,.
COc1cc(/C=N/Nc2nncn2N)ccc1OCc1c(C)no[n+]1[O-],-,-,-,-,59,-,-,-,-

# Screens as filed in PubChem.
